The list is not random: actives were taken first. Their share in the collection is about 0.59%.
OXTR potentiator = human OXTR potentiators, primary screen, fluorescence, CHO-OTR cells, Fluo-8 calcium; Oxytocin receptor (Homo sapiens), P30559; Fluo-8 calcium fluorescence, potentiator mode; 0% = oxytocin EC15, 100% = EC100; activation, % at 3 µM; 320,000 compounds, 0.061% hits; AID 2445, 2010;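 active = activation above that plate's cutoff, the mean activation of tested compounds plus 3 SD, cut at about 6.6% in these data, passing the limit was not always enough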;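 also: 100% uses oxytocin at 75 nM as the full agonist control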
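Replication – single well per compound, singlicate · Assay system – CHO cell line stably expressing human OTR · Timing – 6 min pre-incubation, 100 s read · Measure – normalized max/min fluorescence ratio, % activation · Doses – 3.0 µM, one dose · Detection – Fluo-8 calcium dye fluorescence · Probe or stimulus – oxytocin near EC15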
V1R ag counter = agonists of human V1a receptor, primary screen, counter-screen for OXTR agonist project, fluorescence, CHO-V1R cells; Vasopressin V1a receptor (Homo sapiens), P37288; Fluo-8 calcium fluorescence, agonist mode; 0% DMSO, 100% 3 nM vasopressin; activation, % at 3 µM; 320,000 compounds, 0.25% hits; AID 2797, 2010;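 active = activation above the mean activation of all tested compounds plus 3 SD, per screening run, cut at about 20% in these data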;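 also: signal is peak over basal fluorescence ratio across a 100 second FLIPR read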
OXTR ag = human OXTR agonists, primary screen, fluorescence, CHO-OTR cells, Fluo-8 calcium; Oxytocin receptor (Homo sapiens), P30559; Fluo-8 calcium fluorescence; normalized: DMSO 0%, oxytocin 100%; activation, % at 3 µM; 320,000 compounds, 0.32% hits;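 active = activation above the mean of all tested compounds plus 3 SD, cutoff set per screening run, cut at about 20% in these data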;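 also: peak over basal fluorescence ratio from a 100 s FLIPR kinetic read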
TRPN1 ag = zebrafish TRPN1 channel agonists, primary screen, cell-based, HEK293, calcium fluorescence. 220,000 compounds, 0.18% hits. AID 1424, 2008. HEK293 zebrafish TRPN1-YFP, Fluo-8 calcium fluorescence; 100% = response to 87 µM carbachol. transient receptor potential cation channel N1 (TRPN1/NompC), Danio rerio. activation, % at 3 µM;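 active = activation above its plate's cutoff, the mean activation of test wells on that plate plus 3 SD, cut at about 19% in these data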;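 also: 0% = DMSO alone and 100% = 87 µM carbachol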
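Material – zebrafish TRPN1-YFP in HEK293 cells · Doses – 3 µM single point · Schedule – dye 1 h 37 °C plus 30 min RT · Signal – Fluo-8 calcium fluorescence, excitation 470-495 nm, emission 515-575 nm · Read-out – % activation versus carbachol response · Control set – carbachol high, DMSO low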
TRPML3 agonist = human TRPML3 channel agonists, primary screen, cell-based, HEK293 TRPML3-YFP, Fluo-8 calcium fluorescence, 3 µM; Mucolipin-3 (Homo sapiens), Q8TDD5; 100% = the carbachol control signal; activation, % at 3 µM; 220,000 compounds, 0.29% hits; AID 1448, 2008;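 active = activation above its plate's cutoff, the mean activation of the plate's test wells plus 3 SD, cut at about 12% in these data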;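 also: 0% = DMSO only wells and 100% = carbachol wells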
Target sequence (Q8TDD5 whole entry, looked up): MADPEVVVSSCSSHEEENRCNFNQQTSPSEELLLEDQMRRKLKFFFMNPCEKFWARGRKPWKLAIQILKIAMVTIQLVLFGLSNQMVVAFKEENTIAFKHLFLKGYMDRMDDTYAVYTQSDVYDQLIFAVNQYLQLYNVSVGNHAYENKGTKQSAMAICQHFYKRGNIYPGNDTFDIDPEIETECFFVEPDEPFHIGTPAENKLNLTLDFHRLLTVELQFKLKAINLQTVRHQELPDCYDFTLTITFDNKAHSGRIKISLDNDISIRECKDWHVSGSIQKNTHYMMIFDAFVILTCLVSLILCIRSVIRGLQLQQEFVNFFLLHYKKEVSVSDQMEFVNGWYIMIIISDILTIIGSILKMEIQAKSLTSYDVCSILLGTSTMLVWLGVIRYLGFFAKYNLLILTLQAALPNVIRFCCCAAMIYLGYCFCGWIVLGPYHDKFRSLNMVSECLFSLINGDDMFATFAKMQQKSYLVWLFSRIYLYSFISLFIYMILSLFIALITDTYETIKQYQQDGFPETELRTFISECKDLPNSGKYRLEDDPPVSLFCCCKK
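Material: HEK293 cells stably carrying human TRPML3-YFP; compound dosing: single dose, 3 µM final nominal compound, 0.3% DMSO final; incubation: 1-h 37 °C dye load, 5-s basal, 120-s post-compound reads; technique: Fluo-8 intracellular calcium fluorescence, excitation 470-495 nm, emission 515-575 nm; read-out basis: percent activation from peak-to-basal fluorescence ratio, scaled between DMSO and carbachol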
TRPN1 counter = zebrafish TRPN1 channel agonists, counter-screen for TRPML3 agonist project, cell-based, HEK293 TRPN1-YFP, Fluo-8 calcium; 310 compounds, 10% hits; Fluo-8 calcium fluorescence; scaled: carbachol wells 100%, DMSO wells 0%; activation, % at 3 µM; AID 1525, 2009; shares compounds with TRPML3 agonist;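 active = mean activation over replicates above a set limit taken from the earlier TRPN1 channel primary screen, cut at about 19% in these data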;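 also: 100% = carbachol and 0% = 0.3% DMSO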
TRPML3 ag conf = human TRPML3 channel agonists, confirmation, cell-based, HEK293 TRPML3-YFP, Fluo-8 calcium, triplicate. 310 compounds, 80% hits. shares compounds with TRPML3 agonist. Fluo-8 calcium fluorescence; 100% set by carbachol, 0% by DMSO. activation, % at 3 µM;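 active = activation above a set limit derived from the earlier primary screen, cut at about 12% in these data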
* marks the source's active call; other numbers are inactive results; nt = no result given.

SMILES	OXTR potentiator	V1R ag counter	OXTR ag	TRPN1 ag	TRPML3 agonist	others
CSc1nc2ccccc2nc1N(C)S(=O)(=O)c1ccc(C)cc1	-6	0	-1	-3	21*	TRPN1 counter=0;TRPML3 ag conf=26*
CC(C)(C)NC(=S)NNC(=O)[C@H]1C[C@@H]1c1ccccc1	-2	0	0	0	1
COc1ccc2c(c1)C(C)CC(C)(C)N2C(=O)CSc1nc2ccccc2s1 (stereo not drawn)	-13	1	-1	0	18*	TRPN1 counter=-1;TRPML3 ag conf=33*
COc1ccc(C(=O)NC(=S)NNC(=O)c2c(-c3ccccc3)noc2C)cc1OC	-17	29*	21*	19	19*	TRPN1 counter=18;TRPML3 ag conf=24*
CCOc1ccccc1N1CCN(S(=O)(=O)c2ccc(Cl)s2)CC1	-6	-1	-2	-1	38*	TRPN1 counter=-2;TRPML3 ag conf=27*
O=C(NCc1ccccc1F)C1CCCN1S(=O)(=O)c1ccc(F)cc1 (stereo not drawn)	-3	0	0	nt	nt
O=C(c1ccc(NC(=O)C(c2ccccc2)c2ccccc2)cc1)c1ccc(C(=O)O)c(C(=O)O)c1	-6	-1	0	nt	nt
Cc1ccc(S(=O)(=O)N[C@@H](CC(C)C)C(=O)N2CCC(C(=O)N[C@H](C(=O)O)C(C)C)CC2)cc1	0	0	1	nt	nt
Cc1cc(C)cc(OCc2nnc(N)s2)c1	-1	1	0	2	1
C#CCOCCOCCOCCNc1nc(N2CCN(C(=O)CCCCCCCCCCNC(=O)Cn3cc(CCCCCN)nn3)CC2)nc(N2CCN(C(=O)CCCCCCCCCCNC(=O)[C@H](CO)n3cc(CCCCCN)nn3)CC2)n1	-15	26*	25*	nt	nt
COc1ccc(N/N=C(\C#N)C(=N)N2CCCCC2)cc1	-8	-1	1	0	0
CN1/C(=C/C(=O)CSc2ccccc2C(=O)O)C(C)(C)c2ccccc21	2	2	2	1	1
CC1CN(CCc2ccccc2)c2nc3c(c(=O)n(CC(N)=O)c(=O)n3C)n2C1 (stereo not drawn)	-5	1	1	nt	nt
COc1ccc(C(=O)Nc2ccc(S(=O)(=O)N3CCCCC3C)cc2)c(OC)c1OC (stereo not drawn)	-6	3	3	1	70*	TRPN1 counter=1;TRPML3 ag conf=83*
Cc1ccc(S(=O)(=O)NCc2cccnc2)cc1C	-2	2	0	nt	nt
O=C(O)c1ccc(N2CCCCCC2)c(N2C(=O)c3ccccc3C2=O)c1	-11	1	1	0	1
CC1(c2ccc(OC(F)F)cc2)NC(=O)N(CC(=O)Nc2ccc(N3CCCCC3)cc2)C1=O (stereo not drawn)	-21	27*	27*	nt	nt
CCOc1ccccc1NC(=O)c1ccc(Cl)c(NC(=O)CC(c2ccccc2)c2ccccc2)c1	-3	2	1	0	0
CC(C)=C1C2CCC1C(C(=O)NCc1ccccc1)C2C(=O)O (stereo not drawn)	-12	-1	0	1	18*	TRPN1 counter=0;TRPML3 ag conf=4
COc1ccc(CCNC(=O)COc2ccc(N(C)S(=O)(=O)c3ccc(Cl)cc3)cc2)cc1	nt	nt	nt	2	44*	TRPN1 counter=3;TRPML3 ag conf=41*
CCN(CC(=O)Nc1ccc(NC(C)=O)cc1)C(=O)CSCc1c(C)noc1C	2	1	0	nt	nt
Cc1ccc(S(=O)(=O)N(CC(=O)N2CCCCC2)c2cccc(C)c2)cc1	-8	-1	-1	0	127*	TRPN1 counter=2;TRPML3 ag conf=139*
COc1cc(/C=C(\C#N)c2nc3ccccc3o2)ccc1O	-32	24*	30*	66*	16*
CCc1noc(C)c1C(=O)OC(C)C(=O)Nc1ccc(Cl)cn1 (stereo not drawn)	3	0	-2	nt	nt
CC1CCCC(NC(=O)C2CCN(S(=O)(=O)c3cccc4nonc34)CC2)C1C (stereo not drawn)	-8	0	0	nt	nt
SMILES	OXTR potentiator	V1R ag counter	OXTR ag	TRPN1 ag	TRPML3 agonist	others
CCN1/C(=C/C(C)=O)Sc2ccc(OC)cc21	-7	-1	-3	1	0
Cc1cccc(-c2noc(CN(C(C)C)S(=O)(=O)c3ccc(F)cc3)n2)c1	-20	0	0	2	75*	TRPN1 counter=0;TRPML3 ag conf=56*
O=C(C1Cc2ccccc2CN1S(=O)(=O)c1ccc(F)cc1)N1CCCCC1 (stereo not drawn)	4	0	-2	1	64*	TRPN1 counter=4;TRPML3 ag conf=127*
COCCCNC(=O)CCc1nnc2ccc(N3CCC(C)CC3)nn12	-1	0	0	nt	nt
S=C1CCC(c2ccc(Cl)cc2)=NN1c1ccccc1	-1	-2	-3	-2	16*	TRPN1 counter=-2;TRPML3 ag conf=9
CCN1CCN(c2ccc(S(=O)(=O)N3CCCCC3)cc2NC(=O)c2ccc([N+](=O)[O-])s2)CC1	-7	2	7	nt	nt
CN(C)CCCN(C(=O)COc1ccccc1)c1nc2ccc(Cl)cc2s1	-9	7	9	1	1
CN(C)c1ccc2nc3c(=O)[nH]c(=O)nc-3n(CC(O)C(O)C(O)CO)c2c1 (stereo not drawn)	-11	35*	23*	nt	nt
Cc1ccc(N2C(=O)NC(C(F)(F)F)(C(F)(F)F)C3=C2CC(C)(C)CC3=O)cc1	3	1	-2	0	1
COc1ccc(S(=O)(=O)N2CCCCC2)cc1C(C)C	-13	0	-2	3	74*	TRPN1 counter=-2;TRPML3 ag conf=138*
O=C(NCC(c1ccco1)N1CCCC1)c1ccc(S(=O)(=O)Nc2ccc(F)cc2)cc1 (stereo not drawn)	-11	6	9	nt	nt
CCCn1cc(S(=O)(=O)c2ccc(F)cc2)c(=O)c2cc(OCC)ccc21	-1	0	-1	nt	nt
O=C(C1Cc2ccccc2CN1S(=O)(=O)c1cccs1)N1CCCCC1 (stereo not drawn)	-7	0	-1	-1	15*	TRPN1 counter=0;TRPML3 ag conf=52*
Cc1ccc(S(=O)(=O)N(C)c2ccccc2)cc1	-8	-2	-2	-2	17*	TRPN1 counter=-2;TRPML3 ag conf=7
CCn1ncc(C2=NOC(C(=O)Nc3cnn(C45CC6CC(CC(C6)C4)C5)c3)C2)c1C (stereo not drawn)	-9	25*	35*	13	8
Cc1ccc(S(=O)(=O)N2CCN(C)CC2)c(C)c1N(C)S(=O)(=O)c1ccc(Cl)cc1	-14	4	10	1	77*	TRPN1 counter=5;TRPML3 ag conf=58*
COc1ccc(CCNC(=O)CSc2nc3scc(-c4ccccc4)c3c(=O)[nH]2)cc1	-12	8	8	nt	nt
Cc1cc(C)c(S(=O)(=O)N2CCCCC2)cc1N(C)S(=O)(=O)c1ccc(Cl)cc1	-10	0	-1	0	68*	TRPN1 counter=-1;TRPML3 ag conf=69*
COc1ccccc1NS(=O)(=O)c1cccc(C(=O)N2CCN(C(=O)c3ccco3)CC2)c1	-4	1	0	nt	nt
COc1ccc(S(=O)(=O)N2CCCCCC2)cc1C(=O)OCc1c(C)noc1C	-6	0	-1	3	30*	TRPN1 counter=2;TRPML3 ag conf=14*
O=C(Nc1ccc(F)c(Cl)c1)Nc1ccc(Cl)cn1	-14	0	0	0	1

Source: PubChem BioAssay
